Results on 19 compounds are retold here after ChEMBL document CHEMBL2413020 (Bioorg Med Chem, 2013).

The inhibition in vivo is the percentage by which the read-out fell short of the control. As usually defined, the inhibition is the drop in the measured response relative to a control, in per cent. One may read the IC50 as the concentration that inhibits the measured activity by half.

The source made the active and inactive calls. The calls are words filed in the database; no cut-off is given here.

Experiment [1] concerns Rattus norvegicus. Description: Antiinflammatory activity in Wistar albino rat assessed as inhibition of carrageenan-induced paw edema at 50 mg/kg, po administered 30 mins prior to carrageenan challenge measured at 4 hrs by plethysmometric analysis relative to control. The experiment is classed as functional. The essentials:
(§1)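 Groups of six male Wistar albino rats (200–250 g), fasted 12 h before and during the test. Agents given orally at 50 mg/kg; vehicle controls received tween 80 (95:5). After 30 min, 0.1 mL of 1% w/v carrageenan in saline injected subplantar into the left hind paw. Paw volume by plethysmometer at 0 h (within 30 s) and at 1, 2, 3 and 4 h. % edema inhibition from (Vt−V0) vs control; mean SEM, ANOVA.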
For orientation: In the carrageenan paw model, swelling and tenderness develop within hours.

In experiment [2] the test system is Rattus norvegicus. Put plainly: Antiinflammatory activity in Wistar albino rat assessed as inhibition of carrageenan-induced paw edema at 50 mg/kg, po administered 30 mins prior to carrageenan challenge measured at 3 hrs by plethysmometric analysis relative to control. The experiment is classed as functional. The procedure, abridged:
as §1

The test system of experiment [3] is Rattus norvegicus. Description: Antiinflammatory activity in Wistar albino rat assessed as inhibition of carrageenan-induced paw edema at 50 mg/kg, po administered 30 mins prior to carrageenan challenge measured at 2 hrs by plethysmometric analysis relative to control. It counts as functional. The procedure, abridged:
as §1

Experiment [4] concerns the target T1, Prostaglandin G/H synthase 1 (Ovis aries) (UniProt P05979).
T1 sequence (whole entry): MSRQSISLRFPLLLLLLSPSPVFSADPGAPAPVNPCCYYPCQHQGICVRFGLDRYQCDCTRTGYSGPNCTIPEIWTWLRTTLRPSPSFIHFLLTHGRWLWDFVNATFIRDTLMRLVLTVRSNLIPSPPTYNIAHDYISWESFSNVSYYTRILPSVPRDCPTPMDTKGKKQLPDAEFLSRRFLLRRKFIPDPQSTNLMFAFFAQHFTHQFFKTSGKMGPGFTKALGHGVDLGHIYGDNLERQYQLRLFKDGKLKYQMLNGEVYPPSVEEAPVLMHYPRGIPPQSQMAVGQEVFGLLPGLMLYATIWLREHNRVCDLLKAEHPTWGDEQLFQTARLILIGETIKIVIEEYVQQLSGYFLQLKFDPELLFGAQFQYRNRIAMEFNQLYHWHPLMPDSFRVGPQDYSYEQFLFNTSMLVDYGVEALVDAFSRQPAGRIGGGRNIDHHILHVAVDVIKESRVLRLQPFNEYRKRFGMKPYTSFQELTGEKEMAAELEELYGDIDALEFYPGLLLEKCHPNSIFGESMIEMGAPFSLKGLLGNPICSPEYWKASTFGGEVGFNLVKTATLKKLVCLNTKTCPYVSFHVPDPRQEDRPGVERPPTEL
Description: Inhibition of ovine COX1 using arachidonic acid as substrate assessed as production of PGF2alpha at 30 uM preincubated for 10 mins followed by substrate addition measured after 2 mins by EIA in presence of stannous chloride relative to control.

The subject of experiment [5] is Rattus norvegicus. Put plainly: Antiinflammatory activity in Wistar albino rat assessed as inhibition of carrageenan-induced paw edema at 50 mg/kg, po administered 30 mins prior to carrageenan challenge measured at 1 hr by plethysmometric analysis relative to control. The experiment is classed as functional. The essentials: as §1
Experiment [6] has as its target T2, Prostaglandin G/H synthase 1 (Ovis aries, UniProt P05979).
T2 sequence (P05979 whole entry): T1 sequence (whole entry)
Put plainly: Inhibition of ovine COX1 using arachidonic acid as substrate assessed as production of PGF2alpha preincubated for 10 mins followed by substrate addition measured after 2 mins by EIA in presence of stannous chloride. The procedure, abridged: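 Kit-based EIA in 0.1 M Tris-HCl pH 8 with 2 mM phenol. Enzyme and compound preincubated 10 min at 37 °C; arachidonic acid started a 2 min reaction, stopped with 1 M HCl, then stannous chloride 5 min at room temperature. EIA plate incubated 18 h, Ellman's reagent, read at 410 nm.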

The subject of experiment [7] is Rattus norvegicus. Description: Antiinflammatory activity in Wistar albino rat assessed as inhibition of carrageenan-induced paw edema at 50 mg/kg, ip administered 30 mins prior to carrageenan challenge measured at 2 hrs by plethysmometric analysis relative to control. The experiment is classed as functional. As to conditions: route intraperitoneal. The essentials: (§2)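 Male Wistar albino rats (200–250 g), food withdrawn 12 h before and during the test, in groups of six. Reference drug given ip; controls received tween 80 (95:5). At 30 min, 0.1 mL of 1% w/v carrageenan in saline injected subplantar into the left hind paw. Plethysmometer paw volume read within 30 s, then at 1–4 h. % inhibition vs control (Vt−V0); mean SEM, ANOVA.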

Experiment [8] deals with Rattus norvegicus. Description: Antiinflammatory activity in Wistar albino rat assessed as inhibition of carrageenan-induced paw edema at 50 mg/kg, ip administered 30 mins prior to carrageenan challenge measured at 3 hrs by plethysmometric analysis relative to control. The settings on record: route intraperitoneal. The experiment is classed as functional. The procedure, abridged: as §2

Experiment [9] concerns Rattus norvegicus. Put plainly: Antiinflammatory activity in Wistar albino rat assessed as inhibition of carrageenan-induced paw edema at 50 mg/kg, ip administered 30 mins prior to carrageenan challenge measured at 1 hr by plethysmometric analysis relative to control. The experiment is classed as functional. As to conditions: route intraperitoneal. The essentials: as §2

Experiment [10] has as its system Rattus norvegicus. Description: Antiinflammatory activity in Wistar albino rat assessed as inhibition of carrageenan-induced paw edema at 50 mg/kg, ip administered 30 mins prior to carrageenan challenge measured at 4 hrs by plethysmometric analysis relative to control. It counts as functional. As to conditions: route intraperitoneal. The procedure, abridged:
as §2

Regarding `Cc1ccc(-c2cc(C(F)(F)F)nn2-c2ccc(C#N)cc2)cc1`, the inhibition in vivo at 50 mg/kg with Rattus norvegicus [1] was found to be 80.2%; in the experiment on Rattus norvegicus [2], 82.7%; in the experiment on Rattus norvegicus [3] it was 87.2%; in the experiment with Rattus norvegicus [5], 65.7%. Further, the inhibition entry in experiment [4] was “inactive”.

For `N#Cc1ccc(-n2nc(C(F)(F)F)cc2-c2ccc(Cl)cc2)cc1`, the inhibition in vivo at 50 mg/kg in the experiment with Rattus norvegicus [1] was 65%; with Rattus norvegicus [2], 67.6%; with Rattus norvegicus [3], 76.5%; with Rattus norvegicus [5] it was 26.3%. Moreover, the inhibition result in [4] is “inactive”.

Regarding `N#Cc1ccc(-n2nc(C(F)(F)F)cc2-c2ccc3ccccc3c2)cc1`, the inhibition in vivo at 50 mg/kg with Rattus norvegicus [1] amounted to 48%; in the experiment with Rattus norvegicus [2] it was 59.5%; with Rattus norvegicus [3], 67.8%; in the experiment with Rattus norvegicus [5] it was 84.8%. Moreover, the inhibition in [4] was determined as 20.7%.

For the compound `NC(=S)c1ccc(-n2nc(C(F)(F)F)cc2-c2ccccc2)cc1`, the IC50 in experiment [6] came to 1420 nM. In addition, the inhibition in vivo at 50 mg/kg in the experiment with Rattus norvegicus [1] amounted to 50%; in the experiment with Rattus norvegicus [2], 49.7%; in the experiment on Rattus norvegicus [3], 74.9%; with Rattus norvegicus [5] it was 82.8%. Also, the inhibition in experiment [4] was 97.9%.

`N#Cc1ccc(-n2nc(C(F)(F)F)cc2-c2cccs2)cc1`: the inhibition in vivo at 50 mg/kg came to 55.9% in the experiment on Rattus norvegicus [1], 57.8% with Rattus norvegicus [2], 71.4% in the experiment with Rattus norvegicus [3] and 81.8% in the experiment with Rattus norvegicus [5]. For the same compound, the inhibition result in experiment [4] is “inactive”.

Regarding `COc1ccc2c(c1)c(CC(=O)O)c(C)n2C(=O)c1ccc(Cl)cc1` [INDOMETHACIN], the inhibition in vivo at 50 mg/kg with Rattus norvegicus [7] is 90.3%; with Rattus norvegicus [8] it was 85%; with Rattus norvegicus [9], 96%; with Rattus norvegicus [10] it was 90.2%.

As for `NC(=S)c1ccc(-n2nc(C(F)(F)F)cc2-c2ccc(F)cc2)cc1`, the IC50 in experiment [6] was over 30000 nM. The inhibition in vivo at 50 mg/kg in the experiment with Rattus norvegicus [1] came out at 82.8%; in the experiment with Rattus norvegicus [2] it was 71.7%; in the experiment with Rattus norvegicus [3], 85.4%; with Rattus norvegicus [5] it was 74.8%. The inhibition entry in experiment [4] was “inactive”.

For `N#Cc1ccc(-n2nc(C(F)(F)F)cc2-c2ccccc2)cc1`, the concentration for half-maximal inhibition (IC50) in [6] is 1110 nM. The inhibition in vivo at 50 mg/kg was 91% in the experiment on Rattus norvegicus [1], 84.4% with Rattus norvegicus [2], 81.1% in the experiment with Rattus norvegicus [3] and 91.9% with Rattus norvegicus [5]. Further, the inhibition in experiment [4] amounted to 97%.

Turning to `Cc1ccc(-c2cc(C(F)(F)F)nn2-c2ccc(C(N)=S)cc2)cc1`, the IC50 in experiment [6] is over 30000 nM. The inhibition in vivo at 50 mg/kg amounted to 51.7% with Rattus norvegicus [1], 60.1% in the experiment with Rattus norvegicus [2], 79.4% in the experiment with Rattus norvegicus [3] and 73.7% in the experiment on Rattus norvegicus [5]. The inhibition in [4] stood at 44.3%.

For the compound `N#Cc1ccc(-n2nc(C(F)(F)F)cc2-c2ccco2)cc1`, the inhibition in vivo at 50 mg/kg with Rattus norvegicus [1] amounted to 61.6%; in the experiment with Rattus norvegicus [2], 67.6%; in the experiment with Rattus norvegicus [3] it was 79.1%; in the experiment on Rattus norvegicus [5], 79.8%. Besides, the inhibition result in [4] was “inactive”.

For the compound `COc1ccc(-c2cc(C(F)(F)F)nn2-c2ccc(C(N)=S)cc2)cc1`, the inhibition in vivo at 50 mg/kg in the experiment on Rattus norvegicus [1] was 52.9%; in the experiment with Rattus norvegicus [2], 65.9%; in the experiment with Rattus norvegicus [3], 77.9%; with Rattus norvegicus [5], 78.8%.

Regarding `COc1ccc(-c2cc(C(F)(F)F)nn2-c2ccc(C#N)cc2)cc1`, the inhibition in vivo at 50 mg/kg worked out at 54.8% in the experiment on Rattus norvegicus [1], 69.9% in the experiment on Rattus norvegicus [2], 85.2% in the experiment with Rattus norvegicus [3] and 44.4% in the experiment with Rattus norvegicus [5].

Consider `NC(=S)c1ccc(-n2nc(C(F)(F)F)cc2-c2ccc(Br)cc2)cc1`, for which the concentration for half-maximal inhibition (IC50) in experiment [6] was 2350 nM. The inhibition in vivo at 50 mg/kg with Rattus norvegicus [1] was 60.3%; with Rattus norvegicus [2], 72.8%; in the experiment on Rattus norvegicus [3], 84.9%; in the experiment with Rattus norvegicus [5] it was 54.5%. In addition, the inhibition in experiment [4] is 86.1%.

`NC(=S)c1ccc(-n2nc(C(F)(F)F)cc2-c2cccs2)cc1`: the inhibition in vivo at 50 mg/kg with Rattus norvegicus [1] is 61.5%; in the experiment on Rattus norvegicus [2], 57.2%; with Rattus norvegicus [3] it was 73.4%; in the experiment with Rattus norvegicus [5] it was 85.9%. Further, the inhibition in [4] was 39.8%.

For the compound `NC(=S)c1ccc(-n2nc(C(F)(F)F)cc2-c2ccc3ccccc3c2)cc1`, the inhibition in vivo at 50 mg/kg in the experiment with Rattus norvegicus [1] is 46%; with Rattus norvegicus [2] it was 53.2%; with Rattus norvegicus [3], 72.9%; with Rattus norvegicus [5], 92.9%.

Regarding `N#Cc1ccc(-n2nc(C(F)(F)F)cc2-c2ccc(F)cc2)cc1`, the inhibition in vivo at 50 mg/kg in the experiment with Rattus norvegicus [1] stood at 90.4%; in the experiment on Rattus norvegicus [2] it was 84.4%; in the experiment with Rattus norvegicus [3], 81.1%; in the experiment on Rattus norvegicus [5], 79.8%. Further, in [4], the inhibition result was “inactive”.

Take `N#Cc1ccc(-n2nc(C(F)(F)F)cc2-c2ccc(Br)cc2)cc1`: the IC50 in experiment [6] is over 30000 nM. The inhibition in vivo at 50 mg/kg in the experiment on Rattus norvegicus [1] was found to be 86.4%; with Rattus norvegicus [2] it was 83.8%; in the experiment on Rattus norvegicus [3], 88.8%; in the experiment on Rattus norvegicus [5], 78.8%. Also, in [4], the inhibition worked out at 13.4%.

Turning to `NC(=S)c1ccc(-n2nc(C(F)(F)F)cc2-c2ccco2)cc1`, the 50% inhibitory concentration (IC50) in [6] was over 30000 nM. The inhibition in vivo at 50 mg/kg was 59.8% in the experiment on Rattus norvegicus [1], 58.4% with Rattus norvegicus [2], 77.4% in the experiment with Rattus norvegicus [3] and 82.8% with Rattus norvegicus [5]. Besides, in experiment [4], the inhibition stood at 20.1%.

For the compound `NC(=S)c1ccc(-n2nc(C(F)(F)F)cc2-c2ccc(Cl)cc2)cc1`, the IC50 in [6] was 1110 nM. In addition, the inhibition in vivo at 50 mg/kg was 61.5% with Rattus norvegicus [1], 63% in the experiment on Rattus norvegicus [2], 77.4% with Rattus norvegicus [3] and 89.9% in the experiment on Rattus norvegicus [5]. Also, in [4], the inhibition stood at 86.9%.
